# ChEMBL document CHEMBL4814044, “Design and synthesis, biological evaluation of bis-(1,2,3- and 1,2,4)-triazole derivatives as potential antimicrobial and antifungal agents” (2021)
# Key:
# Type in all cases: functional
# Aspergillus niger [1] = assay: Antifungal activity against Aspergillus niger MTCC 404 assessed as zone of inhibition at 24 uM incubated for 2 days by cross streak plate method; conditions: MTCC 404, 48 h, time 2 day, read-out: IZ
# In short: (§1)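 Fungal strain (A. niger MTCC 404 or S. cerevisiae MTCC 1344) was incubated with the compound for 2 days at 37 °C. Growth inhibition was then assessed by the cross streak plate method.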
# Saccharomyces cerevisiae [2] = assay: Antifungal activity against Saccharomyces cerevisiae MTCC 1344 assessed as zone of inhibition at 36 uM incubated for 2 days by cross streak plate method; conditions: MTCC 1344, 48 h, time 2 day, read-out: IZ
# In short: (§2)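 S. cerevisiae MTCC 1344 cultures were incubated for 2 days at 37 °C and then tested by the cross streak plate method.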
# Saccharomyces cerevisiae [3] = assay: Antifungal activity against Saccharomyces cerevisiae MTCC 1344 assessed as zone of inhibition at 24 uM incubated for 2 days by cross streak plate method; conditions: MTCC 1344, 48 h, time 2 day, read-out: IZ; in short: as §1
# Saccharomyces cerevisiae [4] = assay: Antifungal activity against Saccharomyces cerevisiae MTCC 1344 assessed as zone of inhibition at 48 uM incubated for 2 days by cross streak plate method; conditions: MTCC 1344, 48 h, time 2 day, read-out: IZ; in short: as §2
# Aspergillus niger [5] = assay: Antifungal activity against Aspergillus niger MTCC 404 assessed as zone of inhibition at 48 uM incubated for 2 days by cross streak plate method; conditions: MTCC 404, 48 h, time 2 day, read-out: IZ; in short: as §1
# Aspergillus niger [6] = assay: Antifungal activity against Aspergillus niger MTCC 404 assessed as zone of inhibition at 36 uM incubated for 2 days by cross streak plate method; conditions: MTCC 404, 48 h, time 2 day, read-out: IZ; in short: as §1
smiles,measurement,setting,value
Clc1ccc(COC(Cn2ccnc2)c2ccc(Cl)cc2Cl)c(Cl)c1 (stereo unspecified) [MICONAZOLE],zone of inhibition at 24 µM,Aspergillus niger [1],8 mm
same,zone of inhibition at 36 µM,Saccharomyces cerevisiae [2],9 mm
same,zone of inhibition at 24 µM,Saccharomyces cerevisiae [3],8 mm
same,zone of inhibition at 48 µM,Saccharomyces cerevisiae [4],12 mm
same,zone of inhibition at 48 µM,Aspergillus niger [5],12 mm
same,zone of inhibition at 36 µM,Aspergillus niger [6],10 mm
